Source: ChEMBL document CHEMBL4825777, “Tripeptides as Integrin-Linked Kinase Modulating Agents Based on a Protein-Protein Interaction with α-Parvin” (ACS Med Chem Lett, 2021)
Each block holds one compound with its values, some of them ahead of it. Active and inactive are the calls of the source. No cut-off for these calls is given here. Non-standard residues stand in square brackets, D forms with d. Residues, ends and D or L forms follow the SMILES beside them. 2Nal = N[C@@H](Cc1ccc2ccccc2c1)C(=O)O

Key:
[1] = Cytotoxicity against human mesangial cells assessed as reduction in cell viability at 1 to 100 uM incubated for 24 hrs by MTT assay; type: cell-based; details: dose 1-100 µM
Mesangial cell [2] = test: Induction of F-actin polymerization in human mesangial cells ILK siRNA assessed as increase in phalloidin content at 50 uM measured after 24 hrs by Alexa 568-phalloidin based confocal microscopy relative to control; details: filed as activator
Method in brief: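 Human mesangial cells transfected with ILK siRNA, or scrambled siRNA as transfection control; cells then held in buffer (control) or compound at 50 μM for 24 h. Stained with Alexa 568 phalloidin and imaged by confocal microscopy. F-actin quantified in three independent assays; mean ± SEM as percentage vs control, p < 0.05 vs control.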

[3] = target: T1, Scaffold protein ILK (Homo sapiens) (UniProt Q13418); test: Induction of ILK (unknown origin)
T1 sequence (whole entry): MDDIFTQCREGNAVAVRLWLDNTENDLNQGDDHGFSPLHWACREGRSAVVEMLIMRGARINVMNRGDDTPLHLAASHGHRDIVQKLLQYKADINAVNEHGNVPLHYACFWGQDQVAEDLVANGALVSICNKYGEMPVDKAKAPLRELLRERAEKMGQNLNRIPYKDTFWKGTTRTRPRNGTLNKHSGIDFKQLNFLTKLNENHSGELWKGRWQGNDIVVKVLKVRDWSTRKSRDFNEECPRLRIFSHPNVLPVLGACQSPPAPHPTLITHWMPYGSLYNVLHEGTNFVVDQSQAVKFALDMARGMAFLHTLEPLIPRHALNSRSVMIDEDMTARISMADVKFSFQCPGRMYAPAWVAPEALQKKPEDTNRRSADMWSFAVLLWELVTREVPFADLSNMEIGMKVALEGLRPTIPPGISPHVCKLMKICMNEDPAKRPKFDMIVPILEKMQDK

Mesangial cell [4] = test: Induction of F-actin polymerization in human mesangial cells assessed as increase in F-actin levels measured after 24 hrs by Alexa 568-phalloidin based confocal microscopy
Method in brief: (§1)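 Human mesangial cells incubated 24 h with compound at 50 μM, or with buffer as control. Cells stained with Alexa 568 phalloidin and F-actin examined by confocal microscopy. F-actin amount measured in three independent assays; mean ± SEM expressed as percent of control values; p < 0.05 vs control.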

[5] = target: T1, Scaffold protein ILK (Homo sapiens); test: Modulation of ILK in human mesangial cells assessed as reduction in GSK-3beta phosphorylation at ser9 residue at 50 uM measured upto 90 mins by Western blot analysis; type: cell-based; details: Mesangial cell, time min <=90
Mesangial cell [6] = test: Induction of F-actin polymerization in human mesangial cells assessed as F-actin levels at 50 uM measured after 24 hrs by Alexa 568-phalloidin based confocal microscopy; details: filed as activator; method in brief: as §1
[7] = target: T1, Scaffold protein ILK (Homo sapiens); test: Modulation of ILK in human mesangial cells assessed as reduction in AKT phosphorylation at Ser473 residue at 50 uM measured upto 90 mins by Western blot analysis; type: cell-based; details: Mesangial cell, time min <=90
[8] = target: T1, Scaffold protein ILK (Homo sapiens); test: Inhibition of ILK (unknown origin)

Activity [3]: inactive
Activity [5]: inactive
Activity [7]: inactive
Compound: COC(=O)[C@@H](NC(=O)[C@H](Cc1ccccc1)NC(=O)[C@H](Cc1ccc(O)cc1)NC(C)=O)C(C)C (Ac-Tyr-Phe-Val-OMe)
Activity [1]: Non-Toxic
Activity (Mesangial cell [2]): 100%
Activity (Mesangial cell [6]): Active

Activity [3]: inactive
inhibition [8]: Active
Compound: COC(=O)[C@@H](NC(=O)[C@H](Cc1ccc2ccccc2c1)NC(=O)[C@H](Cc1ccc(O)cc1)NC(C)=O)C(C)C (Ac-Tyr-[2Nal]-Val-OMe)

Further lines, the compound ahead of its results:

Compound: COC(=O)[C@@H](NC(=O)[C@H](Cc1ccccc1)NC(=O)[C@H](C)NC(C)=O)C(C)C (Ac-Ala-Phe-Val-OMe)
Activity [1]: Non-Toxic
Activity (Mesangial cell [2]): 59%
Activity [3]: inactive

Compound: COC(=O)[C@@H](NC(=O)[C@H](C)NC(=O)[C@H](Cc1ccc(O)cc1)NC(C)=O)C(C)C (Ac-Tyr-Ala-Val-OMe)
Activity [3]: inactive

Compound: COC(=O)[C@H](C)NC(=O)[C@H](Cc1ccccc1)NC(=O)[C@H](Cc1ccc(O)cc1)NC(C)=O (Ac-Tyr-Phe-Ala-OMe)
Activity [3]: inactive

Compound: COC(=O)[C@H](CO)NC(=O)[C@H](Cc1ccccc1)NC(=O)[C@H](Cc1ccc(O)cc1)NC(C)=O (Ac-Tyr-Phe-Ser-OMe)
Activity [3]: inactive

Compound: CC(=O)N[C@@H](Cc1ccc(O)cc1)C(=O)N[C@@H](Cc1ccccc1)C(=O)N[C@H](C(=O)O)C(C)C (Ac-Tyr-Phe-Val-OH)
Activity [3]: inactive
Activity (Mesangial cell [4]): inactive

Compound: COC(=O)[C@H](CO)NC(=O)[C@H](Cc1ccc2ccccc2c1)NC(=O)[C@H](Cc1ccc(O)cc1)NC(C)=O (Ac-Tyr-[2Nal]-Ser-OMe)
Activity [3]: inactive
inhibition [8]: Active
